Measured values taken from ChEMBL document CHEMBL2385057 (Bioorg Med Chem Lett, 2013).

System: not listed separately
Assay: Half life in human liver microsomes
Type: ADME, Microsome

Row | Structure (SMILES) | half-life
1 | COc1ccc(-c2cc(C3=Nc4c(C(C)(C)C)nn(CCCO)c4C(=O)NC3)ccc2OC)cn1 | 120 min
2 | COc1ccc(C2=Nc3c(C(C)(C)C)nn(CCCO)c3C(=O)NC2)cc1-c1cnc(N(C)C)cc1C | 42 min
3 | CCC(C)(C)c1nn(CCO)c2c1N=C(c1ccc(-n3ccnc3C)cc1)CNC2=O | 6.9 min
4 | COc1ncc(-c2cc(C3=Nc4c(C(C)(C)C)nn(CCO)c4C(=O)NC3)ccc2OC)c(OC)n1 | 36 min
5 | COc1ccc(C2=Nc3c(C(C)(C)C)nn(CCCO)c3C(=O)NC2)cc1-c1ccccc1SC | 51 min
6 | COc1ncc(-c2cc(C3=Nc4c(C(C)(C)C)nn(CCCO)c4C(=O)NC3)ccc2OC)c(OC)n1 | 120 min
7 | COc1ccc(-c2cc(C3=Nc4c(C(C)(C)C)nn(CCO)c4C(=O)NC3)ccc2OC)c(OC)c1 | 43 min
8 | COc1ccccc1-c1cc(C2=Nc3c(C(C)(C)C)nn(CCCO)c3C(=O)NC2)ccc1OC | 82 min

Further lines, results first:

Row | half-life | Structure (SMILES)
9 | 61 min | COc1ccc(OC)c(-c2cc(C3=Nc4c(C(C)(C)C)nn(CCCO)c4C(=O)NC3)ccc2OC)c1
10 | 57 min | COc1ccc(-c2cc(C3=Nc4c(C(C)(C)C)nn(CCO)c4C(=O)NC3)ccc2OC)c(OC)n1
11 | 18 min | COc1ccc(C2=Nc3c(C(C)(C)C)nn(CCO)c3C(=O)NC2)cc1-c1cnc(N2CCCCC2)nc1
12 | 48 min | COc1ccc(C2=Nc3c(C(C)(C)C)nn(CCCO)c3C(=O)NC2)cc1-c1ccccc1F

Target: cGMP-dependent 3',5'-cyclic phosphodiesterase (Homo sapiens, UniProt O00408)
Sequence (O00408 whole entry, the tested form may be a part): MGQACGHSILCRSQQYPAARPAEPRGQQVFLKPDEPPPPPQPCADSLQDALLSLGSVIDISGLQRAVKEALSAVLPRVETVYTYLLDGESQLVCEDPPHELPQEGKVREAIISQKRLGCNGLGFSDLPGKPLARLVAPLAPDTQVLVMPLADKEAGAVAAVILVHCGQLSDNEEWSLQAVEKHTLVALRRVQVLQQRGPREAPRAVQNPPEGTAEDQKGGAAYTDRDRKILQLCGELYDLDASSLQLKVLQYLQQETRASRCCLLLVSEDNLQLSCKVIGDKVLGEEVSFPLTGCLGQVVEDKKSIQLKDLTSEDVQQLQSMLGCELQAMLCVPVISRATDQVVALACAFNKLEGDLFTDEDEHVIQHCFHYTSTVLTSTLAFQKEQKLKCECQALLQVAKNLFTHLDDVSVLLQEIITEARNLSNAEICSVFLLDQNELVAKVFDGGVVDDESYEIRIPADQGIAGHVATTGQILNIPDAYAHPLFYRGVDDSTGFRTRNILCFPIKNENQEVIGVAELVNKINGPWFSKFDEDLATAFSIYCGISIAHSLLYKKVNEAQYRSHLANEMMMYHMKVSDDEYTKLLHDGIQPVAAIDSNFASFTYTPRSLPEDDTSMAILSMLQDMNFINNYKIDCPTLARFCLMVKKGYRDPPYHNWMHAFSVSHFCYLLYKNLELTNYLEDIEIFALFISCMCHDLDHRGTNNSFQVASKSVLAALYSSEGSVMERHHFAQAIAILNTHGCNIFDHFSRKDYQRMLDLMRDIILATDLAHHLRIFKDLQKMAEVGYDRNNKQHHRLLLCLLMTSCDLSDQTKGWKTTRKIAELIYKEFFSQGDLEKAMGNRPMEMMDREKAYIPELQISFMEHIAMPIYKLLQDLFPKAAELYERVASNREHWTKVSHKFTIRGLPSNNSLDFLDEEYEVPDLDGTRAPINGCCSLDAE
Assay: Inhibition of PDE2 catalytic domain (unknown origin)

Row | Structure (SMILES) | IC50
13 | COc1ccc(-c2cc(C3=Nc4c(C(C)(C)C)nn(CCCO)c4C(=O)NC3)ccc2OC)cn1 | 70 nM
14 | COc1ccc(C2=Nc3c(C(C)(C)C)nn(CCCO)c3C(=O)NC2)cc1-c1cnc(N(C)C)cc1C | 18 nM
15 | COc1ncc(-c2cc(C3=Nc4c(C(C)(C)C)nn(CCO)c4C(=O)NC3)ccc2OC)c(OC)n1 | 9.3 nM
16 | COc1ccc(C2=Nc3c(C(C)(C)C)nn(CCCO)c3C(=O)NC2)cc1-c1ccccc1SC | 505 nM
17 | COc1ncc(-c2cc(C3=Nc4c(C(C)(C)C)nn(CCCO)c4C(=O)NC3)ccc2OC)c(OC)n1 | 7 nM
18 | COc1ccc(-c2cc(C3=Nc4c(C(C)(C)C)nn(CCO)c4C(=O)NC3)ccc2OC)c(OC)c1 | 3.4 nM
19 | COc1ccccc1-c1cc(C2=Nc3c(C(C)(C)C)nn(CCCO)c3C(=O)NC2)ccc1OC | 156 nM

Further lines, results first:

Row | IC50 | Structure (SMILES)
20 | 46 nM | COc1ccc(OC)c(-c2cc(C3=Nc4c(C(C)(C)C)nn(CCCO)c4C(=O)NC3)ccc2OC)c1
21 | 1.8 nM | COc1ccc(-c2cc(C3=Nc4c(C(C)(C)C)nn(CCO)c4C(=O)NC3)ccc2OC)c(OC)n1
22 | 2.5 nM | COc1ccc(C2=Nc3c(C(C)(C)C)nn(CCO)c3C(=O)NC2)cc1-c1cnc(N2CCCCC2)nc1
23 | 586 nM | COc1ccc(C2=Nc3c(C(C)(C)C)nn(CCCO)c3C(=O)NC2)cc1-c1ccccc1F

Target: 3',5'-cyclic-AMP phosphodiesterase 4B (Homo sapiens, UniProt Q07343)
Sequence (Q07343 whole entry, the tested form may be a part): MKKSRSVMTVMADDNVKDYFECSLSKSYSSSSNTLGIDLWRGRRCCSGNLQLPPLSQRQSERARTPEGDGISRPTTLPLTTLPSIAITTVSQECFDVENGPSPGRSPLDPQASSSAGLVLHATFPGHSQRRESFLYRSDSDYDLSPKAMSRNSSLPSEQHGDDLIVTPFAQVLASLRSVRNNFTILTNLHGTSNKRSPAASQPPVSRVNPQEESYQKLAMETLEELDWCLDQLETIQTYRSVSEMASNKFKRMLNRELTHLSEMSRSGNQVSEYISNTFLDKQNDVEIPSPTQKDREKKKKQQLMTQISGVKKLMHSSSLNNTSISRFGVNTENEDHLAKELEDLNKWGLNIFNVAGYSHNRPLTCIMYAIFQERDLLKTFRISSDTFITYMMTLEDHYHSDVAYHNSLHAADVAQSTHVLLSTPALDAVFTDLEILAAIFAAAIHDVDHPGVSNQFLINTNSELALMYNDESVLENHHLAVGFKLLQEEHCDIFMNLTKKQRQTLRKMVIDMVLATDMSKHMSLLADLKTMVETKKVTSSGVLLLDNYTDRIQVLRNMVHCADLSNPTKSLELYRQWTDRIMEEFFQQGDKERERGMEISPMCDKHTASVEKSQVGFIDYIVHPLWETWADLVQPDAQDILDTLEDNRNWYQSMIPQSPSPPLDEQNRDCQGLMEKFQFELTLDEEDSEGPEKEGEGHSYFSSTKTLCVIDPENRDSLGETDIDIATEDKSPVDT
Assay: Inhibition of PDE4B catalytic domain (unknown origin)
How it was run: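 Each IC50 is the mean of at least two independent determinations. Each curve had 10 half-log dilutions, centred near the 50% inhibition level, with each point run in duplicate.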

Row | Structure (SMILES) | IC50
24 | COc1ccc(-c2cc(C3=Nc4c(C(C)(C)C)nn(CCCO)c4C(=O)NC3)ccc2OC)cn1 | 6190 nM
25 | COc1ccc(C2=Nc3c(C(C)(C)C)nn(CCCO)c3C(=O)NC2)cc1-c1cnc(N(C)C)cc1C | 5660 nM
26 | COc1ncc(-c2cc(C3=Nc4c(C(C)(C)C)nn(CCO)c4C(=O)NC3)ccc2OC)c(OC)n1 | 138 nM
27 | COc1ccc(C2=Nc3c(C(C)(C)C)nn(CCCO)c3C(=O)NC2)cc1-c1ccccc1SC | 100000 nM
28 | COc1ncc(-c2cc(C3=Nc4c(C(C)(C)C)nn(CCCO)c4C(=O)NC3)ccc2OC)c(OC)n1 | 1920 nM
29 | COc1ccc(-c2cc(C3=Nc4c(C(C)(C)C)nn(CCO)c4C(=O)NC3)ccc2OC)c(OC)c1 | 741 nM
30 | COc1ccccc1-c1cc(C2=Nc3c(C(C)(C)C)nn(CCCO)c3C(=O)NC2)ccc1OC | 2070 nM

Other lines, results leading:

Row | IC50 | Structure (SMILES)
31 | 8110 nM | COc1ccc(OC)c(-c2cc(C3=Nc4c(C(C)(C)C)nn(CCCO)c4C(=O)NC3)ccc2OC)c1
32 | 418 nM | COc1ccc(-c2cc(C3=Nc4c(C(C)(C)C)nn(CCO)c4C(=O)NC3)ccc2OC)c(OC)n1
33 | 353 nM | COc1ccc(C2=Nc3c(C(C)(C)C)nn(CCO)c3C(=O)NC2)cc1-c1cnc(N2CCCCC2)nc1
34 | 8160 nM | COc1ccc(C2=Nc3c(C(C)(C)C)nn(CCCO)c3C(=O)NC2)cc1-c1ccccc1F
